Results: article PMC10864842 (Saudi Pharmaceutical Journal : SPJ, 2024)
Where “and” joins values, the source holds several entries; their conditions need not be identical. Identical values can stand only once. Like-named read-outs stand apart in the source and are kept apart here.

Key:
MDA-MB-231 cells [1] = test: Morphological study by inverted microscope; assay type: cell-based; settings: 48 h
Outline: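 MDA-MB-231 cells were grown in DMEM with 10% FBS and 1% streptomycin/penicillin at 37 °C, 5% CO2. They were treated with varying concentrations of test compound for 48 h and examined by inverted light microscopy. Phenotypic changes were scored as cell shrinkage, apoptotic body formation and membrane blebbing.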

[2] = tested on: MDA-MB-231 breast cancer cells; test: MTT assay on MDA-MB-231 cells; assay type: cell-based; settings: Homo sapiens
Outline: (§1)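 Cells kept in DMEM with 10% (v/v) FBS and 1% (v/v) streptomycin/penicillin at 37 °C and 5% CO2. About 10^4 cells/ml were seeded and grown for 24 h. Test compounds in DMSO were added at 6.25, 12.5, 25, 50 and 100 µg/ml for 24 and 48 h. Medium was replaced with 5 mg/mL MTT for 3–4 h. Formazan was dissolved in acidified isopropanol and read at 630 nm. Viability is expressed as % of untreated cells.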

MDA-MB-231 cells [3] = test: qRT-PCR relative gene expression of P53, BAX and BCL-2; assay type: cell-based; settings: MDA-MB-231, 48 h
Outline: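 RNA was extracted from cells after 48 h of treatment with test compound, and its purity was checked by nanodrop. P53, BAX and BCL-2 expression was normalised to β-actin as the housekeeping gene. Treated and untreated cells were compared by ANOVA.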

KSP ATPase [4] = target: T1, KSP ATPase (Homo sapiens, UniProt P52732); test: Microtubule-activated KSP ATPase end-point assay; assay type: biochemical; settings: read-out: KSP ATPase inhibition [%]
T1 sequence (P52732 1-1056): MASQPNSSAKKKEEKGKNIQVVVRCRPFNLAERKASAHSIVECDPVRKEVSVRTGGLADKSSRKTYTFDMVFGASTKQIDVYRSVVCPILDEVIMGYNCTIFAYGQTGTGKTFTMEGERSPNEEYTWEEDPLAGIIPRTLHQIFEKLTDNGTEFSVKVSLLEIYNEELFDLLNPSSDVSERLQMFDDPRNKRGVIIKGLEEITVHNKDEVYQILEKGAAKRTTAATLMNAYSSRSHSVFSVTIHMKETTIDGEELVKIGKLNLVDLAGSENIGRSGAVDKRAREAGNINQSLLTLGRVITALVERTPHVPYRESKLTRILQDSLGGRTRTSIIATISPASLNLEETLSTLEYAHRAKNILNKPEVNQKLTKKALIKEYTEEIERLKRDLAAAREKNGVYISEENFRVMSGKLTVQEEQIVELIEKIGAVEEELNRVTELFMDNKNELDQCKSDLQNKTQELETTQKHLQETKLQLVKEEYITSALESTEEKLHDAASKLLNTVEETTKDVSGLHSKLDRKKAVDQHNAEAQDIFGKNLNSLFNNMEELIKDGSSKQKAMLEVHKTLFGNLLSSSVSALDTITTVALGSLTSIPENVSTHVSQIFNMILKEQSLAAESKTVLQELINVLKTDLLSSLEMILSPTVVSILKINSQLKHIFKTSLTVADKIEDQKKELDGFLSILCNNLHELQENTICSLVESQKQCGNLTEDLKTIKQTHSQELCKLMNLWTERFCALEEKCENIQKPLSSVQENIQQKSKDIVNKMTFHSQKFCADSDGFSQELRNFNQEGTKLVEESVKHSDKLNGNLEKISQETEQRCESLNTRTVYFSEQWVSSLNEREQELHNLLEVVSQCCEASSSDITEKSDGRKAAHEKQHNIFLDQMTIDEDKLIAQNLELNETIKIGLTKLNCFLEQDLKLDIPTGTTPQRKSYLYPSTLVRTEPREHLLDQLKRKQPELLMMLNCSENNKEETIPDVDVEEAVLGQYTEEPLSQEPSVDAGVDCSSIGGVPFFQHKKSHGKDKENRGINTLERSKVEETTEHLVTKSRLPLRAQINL

KSP ATPase [5] = target: T1, KSP ATPase; test: Microtubule-activated KSP ATPase kinetic assay; assay type: biochemical
PI3Kδ = PI3Kδ (Homo sapiens, UniProt O00329); test: PI3Kδ inhibition assay; assay type: biochemical
PI3Kδ, sequence (O00329 whole entry): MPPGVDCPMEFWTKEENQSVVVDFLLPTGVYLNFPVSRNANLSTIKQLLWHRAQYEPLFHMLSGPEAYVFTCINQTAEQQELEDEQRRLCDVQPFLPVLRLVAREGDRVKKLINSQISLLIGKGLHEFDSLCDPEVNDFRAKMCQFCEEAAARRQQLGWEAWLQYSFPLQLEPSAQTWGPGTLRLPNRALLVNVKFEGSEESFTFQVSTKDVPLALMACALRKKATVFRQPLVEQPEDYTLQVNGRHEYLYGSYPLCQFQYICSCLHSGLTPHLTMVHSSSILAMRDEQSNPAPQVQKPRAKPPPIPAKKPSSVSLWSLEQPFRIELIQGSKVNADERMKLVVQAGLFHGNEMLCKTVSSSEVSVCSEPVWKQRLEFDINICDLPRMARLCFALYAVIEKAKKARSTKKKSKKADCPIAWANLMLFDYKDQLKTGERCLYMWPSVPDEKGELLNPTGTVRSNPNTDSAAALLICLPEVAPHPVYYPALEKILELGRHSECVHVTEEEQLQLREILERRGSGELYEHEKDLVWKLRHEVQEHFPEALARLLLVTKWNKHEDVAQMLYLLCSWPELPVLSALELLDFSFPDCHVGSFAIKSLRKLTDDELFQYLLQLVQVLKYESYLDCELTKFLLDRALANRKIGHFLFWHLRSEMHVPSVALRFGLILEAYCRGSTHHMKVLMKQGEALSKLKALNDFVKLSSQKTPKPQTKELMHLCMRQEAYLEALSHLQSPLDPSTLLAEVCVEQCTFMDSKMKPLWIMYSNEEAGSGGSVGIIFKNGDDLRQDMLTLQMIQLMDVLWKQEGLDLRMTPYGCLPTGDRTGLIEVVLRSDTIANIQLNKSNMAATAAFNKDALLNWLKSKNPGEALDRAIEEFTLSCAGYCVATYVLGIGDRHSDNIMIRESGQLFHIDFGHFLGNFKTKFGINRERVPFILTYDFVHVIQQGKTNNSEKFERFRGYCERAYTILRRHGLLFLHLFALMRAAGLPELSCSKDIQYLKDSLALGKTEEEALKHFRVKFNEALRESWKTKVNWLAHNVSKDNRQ
PI3Kδ, sequence (P27986 whole entry partner): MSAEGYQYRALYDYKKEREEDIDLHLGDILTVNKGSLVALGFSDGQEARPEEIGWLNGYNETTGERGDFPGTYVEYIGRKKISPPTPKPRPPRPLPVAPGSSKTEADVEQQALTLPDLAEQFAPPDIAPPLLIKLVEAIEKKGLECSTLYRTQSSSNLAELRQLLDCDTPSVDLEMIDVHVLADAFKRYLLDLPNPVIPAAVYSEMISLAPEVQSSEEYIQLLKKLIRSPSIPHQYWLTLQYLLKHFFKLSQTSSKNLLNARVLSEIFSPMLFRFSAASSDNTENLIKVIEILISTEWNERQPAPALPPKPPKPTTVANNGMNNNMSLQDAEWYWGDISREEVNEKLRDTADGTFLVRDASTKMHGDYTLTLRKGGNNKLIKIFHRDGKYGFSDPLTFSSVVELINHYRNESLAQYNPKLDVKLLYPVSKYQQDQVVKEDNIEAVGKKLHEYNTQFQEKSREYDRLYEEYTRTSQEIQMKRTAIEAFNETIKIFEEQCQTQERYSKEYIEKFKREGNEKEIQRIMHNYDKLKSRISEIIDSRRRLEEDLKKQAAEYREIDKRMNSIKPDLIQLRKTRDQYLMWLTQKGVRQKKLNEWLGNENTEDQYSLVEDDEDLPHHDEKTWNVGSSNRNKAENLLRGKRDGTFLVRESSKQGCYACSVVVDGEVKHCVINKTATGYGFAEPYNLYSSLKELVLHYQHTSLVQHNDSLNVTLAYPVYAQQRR

MDA-MB-231 cells [6] = test: Annexin V-FITC/PI flow cytometry; assay type: cell-based; settings: MDA-MB-231, Annexin V-FITC & PI, post-treatment
Outline: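 MDA-MB-231 cells were kept in DMEM with 10% FBS and 1% streptomycin/penicillin at 37 °C under 5% CO2. Cells were treated with the test compound for 48 h, with doxorubicin as the standard and untreated cells for comparison. Cells were then harvested, rinsed, suspended in PBS, stained with Annexin V-FITC/PI and held 20 min in the dark before flow cytometry. Early apoptosis was Annexin V+/PI−; late apoptosis was Annexin V+/PI+.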

[7] = MTT assay on oral epithelial normal cells; assay type: cell-based
Outline: as §1

MDA-MB-231 cells [8] = test: DNA fragmentation by gel electrophoresis; assay type: cell-based; settings: post-treatment
Outline: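 MDA-MB-231 cells kept in DMEM with 10% FBS and 1% streptomycin/penicillin at 37 °C, 5% CO2. Genomic DNA was extracted with a commercial kit from cells before and after test compound treatment, and its quality was checked by nanodrop. DNA plus 1X loading dye was run on agarose gel, viewed under a UV transilluminator and imaged on a gel documentation system. Doxorubicin served as reference.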

## CCSc1nc2ccc(Cl)cc2c(=O)n1-c1ccc(F)cc1 [Compound 3a, 6-Chloro-2-(ethylthio)-3-(4-fluorophenyl)quinazolin-4(3H)-one]
MDA-MB-231 cells [1]
  Morphological changes of treated cells: cell shrinkage, apoptotic bodies formation, and membrane blebbing
[2]; MDA-MB-231, 24 h, read-out: IC50 after 24 h (µM)
  IC50: 28.5 µM
[2]; MDA-MB-231, 24 h, read-out: IC50 after 24 h in µg/mL
  IC50: 9.54 ± 0.11 µg/mL
[2]; MDA-MB-231, 48 h, read-out: IC50 after 48 h (µM)
  IC50: 14.5 µM
[2]; MDA-MB-231, 48 h, read-out: IC50 after 48 h in µg/mL
  IC50: 4.86 ± 0.18 µg/mL
MDA-MB-231 cells [3]
  Relative gene expression of BAX: significant overexpression
  Relative gene expression of BCL-2: downregulation
  Relative gene expression of P53: significant overexpression
KSP ATPase [4]
  inhibition at 2 µM: 88.3 ± 3.86%
KSP ATPase [5]
  IC50: 0.0887 ± 0.00316 µM
PI3Kδ
  IC50: 0.0382 ± 0.00215 µM
MDA-MB-231 cells [6]
  Number of cells in the early and late apoptosis versus untreated cells: significant increase
[7]
  IC50 at 48 h: 98.3 µg/mL and 294 µM
MDA-MB-231 cells [8]
  DNA fragmentation: internucleosomal fragmentation was noticed
